# This is a sample that favours compounds with a hit; in the whole collection about 4.1% have one here.
# MEKK2 WT-MEK5: raises or lowers MEK5 binding to wildtype human MEKK2 PB1 domain | Q9Y2U5 | bead flow cytometry, Alexa488-MEK5 binding to MEKK2 WT; actives lie on both sides | binding response (% of control), % at 10 µM | 290,000 compounds, 1.1% hits | AID 1531; in the data active means binding response below about 67% or above about 130%
# MEKK2 mut-MEK5: signal of MEK5 binding to mutant human MEKK2 PB1 domain; bead flow cytometry, Alexa488-MEK5 binding to MEKK2 mutant; percent response, % at 10 µM; 290,000 compounds, 0.35% hits; AID 1530; in the data active means percent response above about 24%, passing the limit was not always enough
# HCV NS3 hel inh: blocks Hepatitis C virus NS3 helicase unwinding | NS3 helicase DNA unwinding, Cy5 molecular beacon fluorescence | inhibition, % at 10.9 µM | 290,000 compounds, 0.56% hits;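 active means inhibition above the mean of all tested compounds plus 3 SD, set per campaign, cut at about 35% in these data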;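 further: 0% = DMSO wells and 100% = thioflavine S control wells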
#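 System: Hepatitis C virus NS3 helicase domain fragment enzyme | Reagent: Annealed dual-labelled DNA beacon duplex, ATP-started | Compound dosing: 10.9 µM single point, 0.8% DMSO | Incubation: 1 h reaction at 25 °C, ATP-initiated | Technique: Cy5 fluorescence | Evaluation: Percent inhibition from t60/t0 fluorescence ratio | Benchmarks: Low DMSO, high thioflavine S at 110 µM | Replication: Singlicate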
# DNA FID counter-1: displaces DNA intercalator in HCV helicase counter-screen | AID 1845 | DNA fluorescent intercalator displacement, fluorescence | 290,000 compounds, 0.17% hits | inhibition, % at 7.9 µM;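 further: 0% = vehicle and 100% = reference compound; higher means more ethidium bromide displaced from hairpin DNA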
# T cruzi inh: blocks replication of Trypanosoma cruzi; T. cruzi beta-gal in NIH3T3, luminescence, 90 h; inhibition, % (test concentration not listed); 300,000 compounds, 1.4% hits; AID 1885;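 active means mean inhibition across valid replicates above about 55%, limit read from the data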;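 further: signal also drops with host cell toxicity which is not excluded here; 0% = plate median of DMSO wells and 100% = zero luminescence signal; higher percent means less beta-gal luminescence so fewer parasites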
#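 assay system = mouse NIH/3T3 fibroblasts infected with β-gal-expressing T. cruzi Tulahuen C4 | input = 5,000 NIH/3T3 host cells per well | buffer or medium = DMEM plus 2% FBS | timing = 3 h host attachment, then at least 90 h co-culture | measured by = GalScreen luminescence, 60 min | evaluation = luminescence reflecting intracellular parasite burden, expressed as percent inhibition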
# MEKK3 PB1 HTS: raises or lowers MEK5 binding to the human MEKK3 PB1 domain. Q99759. bead-based flow cytometry, Alexa488-MEK5 binding to MEKK3; actives lie on both sides; 0 = blocked by unlabeled MEK5, 100 = vehicle. binding response (% of control), % at 10 µM. 290,000 compounds, 1.4% hits. AID 1529;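 active means binding response more than 3 SD above or below the average of its plate-row segment, actives on both sides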;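 further: Alexa488 bead fluorescence after subtracting the streptavidin-only scavenger bead signal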
# Target sequence (Q99759 whole entry, looked up, the tested form may be a part): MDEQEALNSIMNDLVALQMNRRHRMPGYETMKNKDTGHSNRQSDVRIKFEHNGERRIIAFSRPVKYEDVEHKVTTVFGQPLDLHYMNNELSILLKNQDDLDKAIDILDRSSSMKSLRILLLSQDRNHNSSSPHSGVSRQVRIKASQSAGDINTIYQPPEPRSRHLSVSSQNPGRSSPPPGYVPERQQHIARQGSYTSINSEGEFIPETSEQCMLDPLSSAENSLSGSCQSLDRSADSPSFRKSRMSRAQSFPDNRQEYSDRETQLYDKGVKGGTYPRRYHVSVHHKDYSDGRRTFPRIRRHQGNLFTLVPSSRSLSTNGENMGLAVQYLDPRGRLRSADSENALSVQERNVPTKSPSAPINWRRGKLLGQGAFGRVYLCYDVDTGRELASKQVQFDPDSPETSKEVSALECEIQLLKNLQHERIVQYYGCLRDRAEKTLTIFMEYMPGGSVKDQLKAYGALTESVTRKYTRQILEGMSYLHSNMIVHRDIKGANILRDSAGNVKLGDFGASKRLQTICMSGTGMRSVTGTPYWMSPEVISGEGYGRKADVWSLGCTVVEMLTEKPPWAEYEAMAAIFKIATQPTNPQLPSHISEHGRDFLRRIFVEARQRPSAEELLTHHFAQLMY
# NS3 helicase cf: confirmation of Hepatitis C virus NS3 helicase inhibitors; AID 1943; shares compounds with HCV NS3 hel inh; NS3 helicase DNA unwinding, Cy5 molecular beacon fluorescence; 1,600 compounds, 31% hits; inhibition, % at 10.9 µM;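 active means inhibition above the mean of all tested compounds plus 3 SD, cutoff set per campaign, cut at about 36% in these data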
# DNA FID counter-2: intercalator displacement, NS3 helicase counter-screen; AID 1945; DNA fluorescent intercalator displacement, fluorescence; 1,600 compounds, 4% hits; inhibition, % at 7.9 µM; shares compounds with HCV NS3 hel inh;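 further: 0% = vehicle and 100% = reference compound; higher means more displacement of ethidium bromide from the DNA hairpin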
# The depositor's hits bear a star; u = inconclusive; x = no result shown. Unless noted, no stated cut-off is given here; in the data, active means inhibition above about 37%; inactive means the rest.
SMILES,MEKK2 WT-MEK5,MEKK2 mut-MEK5,HCV NS3 hel inh,DNA FID counter-1,T cruzi inh,MEKK3 PB1 HTS,NS3 helicase cf,DNA FID counter-2
CCOC(=O)c1c(N=CN(C)C)c2cc([N+](=O)[O-])cnc2n1C,99,0,-19,-1,2,103,x,x
CCCOC(=O)C1[C@H]2C(=O)N(Cc3ccco3)C[C@]23C=C[C@H]1O3 (stereo partly drawn),102,1,40*,-43,7,97,-6,-8
Cc1cc(C)nc(N/N=C/C2=C(N3CCOCC3)C(=C\c3ccc(Cl)cc3)/CC2)n1,92,-4,36*,-20,-19,91,-6,-10
COc1ccc(C(=O)CC(=O)C(=O)Nc2ccc([N+](=O)[O-])cc2C)cc1,106,7,37*,-14,5,108,-8,-7
COc1ccc(CCNC(=O)COC(=O)/C=C/c2cc(OC)c(OC)c(OC)c2)cc1OC,95,-10,43*,-35,7,100,-15,-41
CCOC(=O)C1=C(c2ccccc2)N=c2s/c(=C\c3ccco3)c(=O)n2C1c1cccs1 (stereo not drawn),94,-3,48*,-19,-5,101,24,-2
NS(=O)(=O)c1ccc(CCNC(=O)c2ccc(-c3ccccc3)cc2)cc1,96,3,-8,-5,-6,98,x,x
CC(C)Cn1c(CN2CCN(C)C(CCO)C2)nc2ccccc21 (stereo not drawn),109,9,-5,-2,23,105,x,x
O=C1/C(=C\c2ccccn2)SC(=S)N1c1ccc(S(=O)(=O)Nc2nccs2)cc1,100,-2,36*,-9,-18,103,-17,25
COc1ccccc1N=Nc1ccc(O)c2ncccc12,97,-2,41*,-19,46,95,-19,3
C=CCn1c(SCCC)nc2sc3c(c2c1=O)CCc1ccccc1-3,103,-1,60*,-13,32,100,-8,0
O=C(NCc1nnnn1-c1ccc(F)cc1)c1ccc([N+](=O)[O-])o1,x,x,x,x,46,x,x,x
CCOC(=O)c1ccc2c(c1)nc(-c1ccccn1)n2CC,93,-4,36*,-18,-7,99,1,-17
O=C(CNC(=S)N(Cc1ccccc1)Cc1cccs1)NCc1ccc(F)cc1,93,-1,-7,-7,-4,98,x,x
CCS(=O)(=O)c1nc(S(=O)(=O)c2ccc(Cl)cc2)c(N2CCN(CCO)CC2)s1,105,4,-2,-8,6,107,x,x
O=C(CCc1nc2ccccc2c(=O)[nH]1)OCC(=O)N1CCc2ccccc21,90,-10,70*,-13,-12,95,-14,-18
COc1ccc(N2CC(NC(=O)NCC(C)C)CC2=O)cc1 (stereo not drawn),103,-2,53*,-4,-4,101,-8,-1
COc1ccc(S(=O)(=O)N2CCN(c3ccc(F)cc3)CC2)cc1C(=O)N1CCOCC1,99,9,7,-28,11,101,x,x
Cc1ccc(-c2csc3ncnc(NS(=O)(=O)c4ccc(Cl)cc4)c23)cc1,116,21,50*,-13,7,99,44*,-25
O=C(Nc1ccc(N2CCCCC2)cc1)c1ccc([N+](=O)[O-])o1,98,-1,19,-12,4,102,x,x
Cc1ccc(-n2nc3ccc(N)cc3n2)cc1C,102,4,70*,-3,7,104,-9,28
COc1cccc(-c2nn3c(-c4ccco4)nnc3s2)c1,104,2,x,x,-6,104,x,x
Cc1nn(-c2ccccc2)c(C)c1NC(=O)COC(=O)CCc1ccccc1,92,-7,4,-39,7,94,x,x
CCc1ccc(NC(=O)N(Cc2cccnc2)Cc2ccco2)cc1,103,7,-2,-11,x,99,x,x
CCN(CC)c1nc2c(c(=O)[nH]c(=O)n2C)n1CCCc1ccccc1,110,5,0,-38,10,113,x,x
SMILES,MEKK2 WT-MEK5,MEKK2 mut-MEK5,HCV NS3 hel inh,DNA FID counter-1,T cruzi inh,MEKK3 PB1 HTS,NS3 helicase cf,DNA FID counter-2
COCCNC(=O)C(=O)NCC1OCCCN1S(=O)(=O)c1cccs1 (stereo not drawn),106,1,1,-2,-11,105,x,x
O=C(O)CCn1c(SCCOc2ccccc2)nc2ccccc21,119,-1,41*,-36,-14,109,-17,-2
O=C(Nc1ccc(Cl)cc1F)C1CCN(S(=O)(=O)c2cccc3nonc23)CC1,98,-3,13,4,-6,102,x,x
CC(=O)c1ccc(NC(=O)CN2CCCCCC2)cc1,107,3,-7,2,-13,105,x,x
COC(=O)C1=C(O)/C(=C\c2ccc(CNS(=O)(=O)c3ccc(Cl)cc3)o2)N=C1C,94,-1,40*,-12,-9,91,14,-10
COc1cc(C=C(c2nc3ccccc3s2)c2nc3ccccc3s2)cc(OC)c1O,89,-2,39*,-8,-4,97,-27,-8
CCS(=O)(=O)C1=NN2C(=N)/C(=C\c3ccc(SCc4ccco4)o3)C(=O)N=C2S1,97,-5,37*,-4,-11,103,65*,22
Cc1ccc(C(=O)Sc2cccccc2=O)cc1,103,-1,25,-6,u,102,x,x
COC(=O)c1ccc(N2NC(=O)/C(=C/c3ccc(OC)c(OC)c3)C2=O)cc1,101,5,40*,-15,-16,102,-16,-7
COC(=O)N/N=C/c1cc(C)n(-c2ccc(F)cc2)c1C,94,-11,42*,-3,5,102,-5,15
O=C(NCc1ccccc1)C(c1ccco1)N(C(=O)c1ccccn1)c1ccccc1 (stereo not drawn),104,0,9,-27,-1,101,x,x
O=C(NCc1ccco1)C1CC(c2c(Cl)cccc2Cl)=NO1 (stereo not drawn),98,3,20,-20,-8,98,x,x

# Source: PubChem BioAssay
